Measurements from ChEMBL document CHEMBL3817728, “Synthesis, Evaluation, and Mechanism Study of Novel Indole-Chalcone Derivatives Exerting Effective Antitumor Activity Through Microtubule Destabilization in Vitro and in Vivo” (J Med Chem, 2016).
pIC50: −log10 of the molar value.

Tests used:
A549 [1] = assay: Cytotoxicity against human A549 cells assessed as cell viability after 48 hrs by MTT assay; format: functional, cell-based; details: A549, 48 h
Summary of the method: (§1)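 Cancer cell lines treated with compound for 48 h, and viability read by MTT assay. IC50 given as mean ± SD from at least three independent experiments.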

HeLa = assay: Cytotoxicity against human HeLa cells assessed as cell viability after 48 hrs by MTT assay; format: functional, cell-based; summary of the method: as §1
[2] = Cytotoxicity against human Bel7402 cells assessed as cell viability after 48 hrs by MTT assay; format: functional, cell-based; details: Bel-7402, 48 h; summary of the method: as §1
MCF7 [3] = assay: Cytotoxicity against human MCF7 cells assessed as cell viability after 48 hrs by MTT assay; format: functional, cell-based; details: MCF7, 48 h; summary of the method: as §1
A2780 [4] = assay: Cytotoxicity against human A2780 cells assessed as cell viability after 48 hrs by MTT assay; format: functional, cell-based; details: A2780, 48 h; summary of the method: as §1
[5] = Cytotoxicity against human HCT8 cells assessed as cell viability after 48 hrs by MTT assay; format: functional, cell-based; details: HCT-8, 48 h; summary of the method: as §1
[6] = Cytotoxicity against human A2780/TAX cells assessed as growth inhibition after 48 hrs by MTT assay; format: functional, cell-based
Summary of the method: (§2)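 Drug-resistant lines were tested by a 48 h MTT viability assay. IC50 was derived from dose-response curves and reported as mean ± SE of at least three independent experiments.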

A2780 [7] = assay: Resistance index, ratio of IC50 for human A2780/TAX cells to IC50 for human A2780 cells; format: functional
[8] = Cytotoxicity against human HCT8/VCT cells assessed as growth inhibition after 48 hrs by MTT assay; format: functional, cell-based; summary of the method: as §2
HCT-8 = assay: Resistance index, ratio of IC50 for human HCT8/VCT cells to IC50 for human HCT8 cells; format: functional
[9] = Cytotoxicity against human A549/CDDP cells assessed as growth inhibition after 48 hrs by MTT assay; format: functional, cell-based; details: A549, 48 h; summary of the method: as §2
A549 [10] = assay: Resistance index, ratio of IC50 for human A549/CDDP cells to IC50 for human A549 cells; format: functional
[11] = Cytotoxicity against human MCF7/DX cells assessed as growth inhibition after 48 hrs by MTT assay; format: functional, cell-based; summary of the method: as §2
MCF7 [12] = assay: Resistance index, ratio of IC50 for human MCF7/DX cells to IC50 for human MCF7 cells; format: functional
A549 [13] = assay: Antitumor activity against human A549 cells xenografted in BALB/c nude mouse assessed as tumor growth inhibition at 30 mg/kg, ip administered every other day for 1 month measured every other day post dose relative to vehicle-treated control; format: functional; details: read-out: TGI
Tubulin = Tubulin (Sus scrofa, UniProt P02554+P02550); assay: Inhibition of porcine brain tubulin polymerization measured every 60 secs for 60 mins by DAPI staining-based fluorescence assay

Row | IC50 (Tubulin) | Compound | pIC50 (A549 [1]) | pIC50 (HeLa) | pIC50 [2] | pIC50 (MCF7 [3]) | pIC50 (A2780 [4]) | pIC50 [5] | pIC50 [6] | Ratio IC50 (A2780 [7]) | pIC50 [8] | Ratio IC50 (HCT-8) | pIC50 [9] | Ratio IC50 (A549 [10]) | pIC50 [11] | Ratio IC50 (MCF7 [12]) | inhibition in vivo at 30 mg/kg (A549 [13])
1 | – | COc1ccc2[nH]cc(/C=C/C(=O)c3cc(OC)c(OC)c(OC)c3)c2c1 | < 6.00 | < 6.00 | < 6.00 | < 6.00 | < 6.00 | < 6.00 | – | – | – | – | – | – | – | – | –
2 | – | CCn1cc(/C=C(\C)C(=O)c2cc(OC)c(OC)c(OC)c2)c2ccc(OC)cc21 | 7.41 | 7.19 | 7.82 | 7.49 | 7.68 | 7.25 | – | – | – | – | – | – | – | – | –
3 | – | COc1cc2c(c(OC)c1OC)C/C(=C\c1cccc3[nH]ccc13)C2=O | 7.59 | 7.57 | 7.46 | 7.33 | 7.46 | 7.42 | – | – | – | – | – | – | – | – | –
4 | – | COc1ccc2c(c1)c(/C=C/C(=O)c1cc(OC)c(OC)c(OC)c1)cn2C | 6.79 | 6.27 | 6.59 | 6.64 | 6.55 | 6.50 | – | – | – | – | – | – | – | – | –
5 | – | COc1ccc2c(/C=C(\C)C(=O)c3cc(OC)c(OC)c(OC)c3)cn(CCBr)c2c1 | 6.90 | 6.84 | 6.59 | 6.41 | 6.56 | 6.77 | – | – | – | – | – | – | – | – | –
6 | – | COc1cc(C(=O)/C=C/c2cccc3c2ccn3C)cc(OC)c1OC | 7.52 | 7.51 | 7.49 | 7.42 | 7.64 | 7.39 | – | – | – | – | – | – | – | – | –
7 | – | CC[C@]1(O)C[C@H]2CN(CCc3c([nH]c4ccccc34)[C@@](C(=O)OC)(c3cc4c(cc3OC)N(C=O)[C@H]3[C@@](O)(C(=O)OC)[C@H](OC(C)=O)[C@]5(CC)C=CCN6CC[C@]43[C@@H]65)C2)C1 [VINCRISTINE] | 7.21 | – | – | 7.01 | 7.59 | 6.46 | 6.77 | 6.46 | 5.10 | 22.5 | 6.25 | 9.2 | 5.90 | 12.9 | –
8 | – | COc1ccc2c(/C=C(\C)C(=O)c3cc(OC)c(OC)c(OC)c3)cn(C)c2c1 | 7.39 | 7.51 | 7.55 | 7.38 | 7.47 | 7.21 | – | – | – | – | – | – | – | – | –
9 | – | COc1ccc2[nH]cc(/C=C/C(=O)c3ccc(OC)c4c3OC(C)(C)C=C4)c2c1 | 6.57 | 6.49 | 6.34 | 6.11 | 6.40 | 6.25 | – | – | – | – | – | – | – | – | –
10 | – | COc1ccc(C(=O)/C=C/c2cn(C)c3cccc(OC)c23)c2c1C=CC(C)(C)O2 | < 6.00 | < 6.00 | < 6.00 | < 6.00 | < 6.00 | < 6.00 | – | – | – | – | – | – | – | – | –
11 | – | COc1cc(C(=O)/C=C/c2ccc3c(ccn3C)c2)cc(OC)c1OC | 7.28 | 7.24 | 7.11 | 7.21 | 7.35 | 7.17 | – | – | – | – | – | – | – | – | –
12 | – | COc1ccc(/C=C\c2cc(OC)c(OC)c(OC)c2)cc1OP(=O)(O)O [FOSBRETABULIN] | – | – | – | – | – | – | – | – | – | – | – | – | – | – | 52.2%
13 | – | COc1ccc2c(/C=C/C(=O)c3cc(OC)c(OC)c(OC)c3)c[nH]c2c1 | 6.65 | 6.58 | 6.45 | 6.61 | 6.93 | 6.56 | – | – | – | – | – | – | – | – | –
14 | 3590 nM | COc1ccc2c(/C=C(\C)C(=O)c3cc(OC)c(OC)c(OC)c3)cn(CO)c2c1 | 8.10 | 7.89 | 8.05 | 7.72 | 7.68 | 7.77 | – | – | – | – | – | – | – | – | –
15 | – | COc1ccc(C(=O)/C=C/c2c[nH]c3cccc(OC)c23)c2c1C=CC(C)(C)O2 | < 6.00 | < 6.00 | < 6.00 | < 6.00 | < 6.00 | < 6.00 | – | – | – | – | – | – | – | – | –
16 | – | COc1cc(C(=O)/C(C)=C/c2c[nH]c3cccc(OC)c23)cc(OC)c1OC | < 6.00 | < 6.00 | < 6.00 | < 6.00 | < 6.00 | < 6.00 | – | – | – | – | – | – | – | – | –

Row | IC50 (Tubulin) | Compound | pIC50 (A549 [1]) | pIC50 (HeLa) | pIC50 [2] | pIC50 (MCF7 [3]) | pIC50 (A2780 [4]) | pIC50 [5] | pIC50 [6] | Ratio IC50 (A2780 [7]) | pIC50 [8] | Ratio IC50 (HCT-8) | pIC50 [9] | Ratio IC50 (A549 [10]) | pIC50 [11] | Ratio IC50 (MCF7 [12]) | inhibition in vivo at 30 mg/kg (A549 [13])
17 | 5060 nM | COc1ccc2[nH]cc(/C=C(\C)C(=O)c3cc(OC)c(OC)c(OC)c3)c2c1 | 7.13 | 7.11 | 7.02 | 7.48 | 7.49 | 7.32 | – | – | – | – | – | – | – | – | –
18 | – | COc1ccc2c(c1)c(/C=C(\C)C(=O)c1cc(OC)c(OC)c(OC)c1)cn2C | 6.48 | 6.63 | 6.45 | 6.26 | 6.37 | 6.14 | – | – | – | – | – | – | – | – | –
19 | – | CCCn1cc(/C=C(\C)C(=O)c2cc(OC)c(OC)c(OC)c2)c2ccc(OC)cc21 | 6.29 | 6.27 | 6.21 | 6.30 | 6.22 | 6.17 | – | – | – | – | – | – | – | – | –
20 | 4390 nM | COc1ccc2c(/C=C/C(=O)c3ccc(OC)c4c3OC(C)(C)C=C4)c[nH]c2c1 | 7.26 | 7.31 | 7.11 | 7.25 | 7.39 | 7.11 | – | – | – | – | – | – | – | – | –
21 | – | COc1ccc2c(/C=C/C(=O)c3ccc(OC)c4c3OC(C)(C)C=C4)cn(C)c2c1 | 7.24 | 7.03 | 7.01 | 7.35 | 7.21 | 7.06 | – | – | – | – | – | – | – | – | –
22 | – | COc1ccc2c(c1)c(/C=C/C(=O)c1ccc(OC)c3c1OC(C)(C)C=C3)cn2C | 6.34 | 6.38 | 6.41 | 6.25 | 6.30 | 6.17 | – | – | – | – | – | – | – | – | –
23 | – | COc1cc(C(=O)/C=C/c2c[nH]c3cccc(OC)c23)cc(OC)c1OC | < 6.00 | < 6.00 | < 6.00 | < 6.00 | < 6.00 | < 6.00 | – | – | – | – | – | – | – | – | –
24 | – | COc1cc(C(=O)/C=C/c2cccc3[nH]ccc23)cc(OC)c1OC | 7.44 | 7.42 | 7.20 | 7.30 | 7.39 | 7.24 | – | – | – | – | – | – | – | – | –
25 | – | CC(=O)O[C@H]1C(=O)[C@@]2(C)[C@H]([C@H](OC(=O)c3ccccc3)[C@]3(O)C[C@H](OC(=O)[C@H](O)[C@@H](NC(=O)c4ccccc4)c4ccccc4)C(C)=C1C3(C)C)[C@]1(OC(C)=O)CO[C@@H]1C[C@@H]2O [PACLITAXEL] | – | – | – | – | 8.30 | 7.72 | 5.25 | – | 6.90 | – | 7.64 | – | 6.87 | – | –
26 | – | COc1cc(C(=O)/C=C/c2ccc3[nH]ccc3c2)cc(OC)c1OC | 7.48 | 7.66 | 7.47 | 7.55 | 7.55 | 7.47 | – | – | – | – | – | – | – | – | –
27 | – | COc1cccc2c1C(=O)c1c(O)c3c(c(O)c1C2=O)C[C@@](O)(C(=O)CO)C[C@@H]3O[C@H]1C[C@H](N)[C@H](O)[C@H](C)O1 [DOXORUBICIN] | 5.66 | – | – | – | 6.01 | 5.93 | 5.48 | 3.35 | 5.82 | 1.29 | 5.50 | 1.44 | 4.30 | 49.4 | –
28 | – | C=Cn1cc(/C=C(\C)C(=O)c2cc(OC)c(OC)c(OC)c2)c2ccc(OC)cc21 | 7.05 | 7.17 | 7.04 | 7.19 | 7.31 | 7.10 | – | – | – | – | – | – | – | – | –
29 | – | COc1cc(C(=O)/C(C)=C/c2cn(C)c3cccc(OC)c23)cc(OC)c1OC | < 6.00 | < 6.00 | < 6.00 | < 6.00 | < 6.00 | < 6.00 | – | – | – | – | – | – | – | – | –
30 | 3480 nM | COc1ccc2c(/C=C/C(=O)c3cc(OC)c(OC)c(OC)c3)cn(C)c2c1 | 7.64 | 7.21 | 7.21 | 7.06 | 7.60 | 7.33 | – | – | – | – | – | – | – | – | –
31 | – | COc1cc(C(=O)/C=C/c2cn(C)c3cccc(OC)c23)cc(OC)c1OC | < 6.00 | < 6.00 | < 6.00 | < 6.00 | < 6.00 | < 6.00 | – | – | – | – | – | – | – | – | –
32 | – | COc1ccc2c(/C=C(\C)C(=O)c3cc(OC)c(OC)c(OC)c3)cn(CCO)c2c1 | 7.60 | 7.46 | 7.68 | 7.85 | 7.51 | 7.70 | – | – | – | – | – | – | – | – | –
